Assay results from ChEMBL document CHEMBL1125259, “Lipophilic glycosyl phosphotriester derivatives of AZT: synthesis, NMR transmembrane transport study, and antiviral activity” (1991).

Columns and labels:
[1] = tested on: CCRF-CEM; assay: Concentration that reduced by 50% the HIV induced CPE (cytopathic effect) on day 19.; type: functional; details: Homo sapiens, 456 h, read-out: ED50 (the source's name)
In short: (§1)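 CEM-C113 cells (1×10^5 cells/mL) were infected with HIV-1 LAV-Bru or mock-infected, with compound dilutions in triplicate, for at least 7 days. Medium with or without drug was renewed every 3–4 days for longer runs. MTT absorbance was read at 540 nm. CD50 = 50% reduction of mock-infected absorbance; ED50 = dose giving 50% protection from CPE. Values are averages of at least two experiments.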

[2] = tested on: CCRF-CEM; assay: Concentration required to reduce the viability of uninfected cells (CEM-CL13) by 50% on day 7.; type: functional; details: Homo sapiens, 168 h, read-out: CD50 (the source's name); in short: as §1
[3] = target: Human immunodeficiency virus type 1 reverse transcriptase (Human immunodeficiency virus 1) (UniProt Q72547); assay: Compound ability to inhibit the production of HIV reverse transcriptase (RT) in culture supernatant of monocytic U937 on at 14 days at a concentration 5 uM; type: functional
In short: (§2)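 HIV-1-infected monocytic U937 cultures were kept up to 14 days with compound. Supernatant RT activity was measured as for CEM-C113, as [³H] cpm/50 µL. % inhibition = 100 − 100 × (cpm of treated samples / cpm of control virus).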

[4] = target: Human immunodeficiency virus type 1 reverse transcriptase (Human immunodeficiency virus 1) (UniProt Q72547); assay: Compound ability to inhibit the production of HIV reverse transcriptase (RT) in culture supernatant of monocytic U937 on at 7 days at a concentration 5 uM; type: functional; in short: as §2
[5] = target: Human immunodeficiency virus type 1 reverse transcriptase (Human immunodeficiency virus 1) (UniProt Q72547); assay: Compound ability to inhibit the production of HIV reverse transcriptase (RT) in preinfected PBL (peripheral blood lymphocytes) at 10 days at a concentration 5 uM; type: functional
In short: (§3)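 PBL were infected with HIV-1 for 1 h at 37 °C, washed twice, and resuspended in complete medium with 10% interleukin-2 and anti-human α-interferon (1000 units/mL). Cells were plated at 1×10^6 cells/well with or without compound. At each time point, 50 µL supernatant was taken for RT assay ([³H]dTTP incorporation, cpm).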

[6] = target: Human immunodeficiency virus type 1 reverse transcriptase (Human immunodeficiency virus 1) (UniProt Q72547); assay: Compound ability to inhibit the production of HIV reverse transcriptase (RT) in preinfected PBL (peripheral blood lymphocytes) at 14 days at a concentration 1 uM; type: functional; in short: as §3
[7] = target: Human immunodeficiency virus type 1 reverse transcriptase (Human immunodeficiency virus 1) (UniProt Q72547); assay: Compounds were evaluated for anti-RT activity at 0 days of culture; type: functional
In short: (§4)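 HIV-1 (12 500 CCID50) was preincubated with compound at 25 µM final for 60 min at 37 °C, pelleted by ultracentrifugation and resuspended. RT was measured at once with poly(rA)-oligo(dT) and ³H-dTTP (1 h, 37 °C, cpm). Treated virus was then put on CEM-C113 cells for 60 min and replaced with compound-free medium. Supernatant RT was read at days 7 and 9.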

[8] = target: Human immunodeficiency virus type 1 reverse transcriptase (Human immunodeficiency virus 1) (UniProt Q72547); assay: Compound ability to inhibit the production of HIV reverse transcriptase (RT) in culture supernatant of CEM-CL13 on at 15 days at a concentration 0.2 uM; type: functional
In short: (§5)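 CEM-C113 cells in RPMI 1640 with 5% heat-inactivated FCS and polybrene (2 µg/mL) were plated at 1×10^5 cells/mL with compound in PBS, in triplicate, and infected with HIV-1 LAV-Bru. From day 7, every 3–4 days, fresh medium with or without drug was added and 50 µL supernatant was taken for RT microassay. The RT microassay used poly(rA)-oligo(dT) and (methyl-³H)dTTP for 1 h at 37 °C, with TCA precipitation, read as cpm/50 µL.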

[9] = target: Human immunodeficiency virus type 1 reverse transcriptase (Human immunodeficiency virus 1) (UniProt Q72547); assay: Compound ability to inhibit the production of HIV reverse transcriptase (RT) in culture supernatant of CEM-CL13 on at 15 days at a concentration 5 uM; type: functional; in short: as §5
[10] = target: Human immunodeficiency virus type 1 reverse transcriptase (Human immunodeficiency virus 1) (UniProt Q72547); assay: Compound ability to inhibit the production of HIV reverse transcriptase (RT) in culture supernatant of CEM-CL13 on at 22 days at a concentration 5 uM; type: functional; in short: as §5
[11] = target: Human immunodeficiency virus type 1 reverse transcriptase (Human immunodeficiency virus 1) (UniProt Q72547); assay: Compounds were evaluated for anti-RT activity by MTT dose and % cell / viability was reported at 13 days of culture; type: functional
[12] = target: Human immunodeficiency virus type 1 reverse transcriptase (Human immunodeficiency virus 1) (UniProt Q72547); assay: Compounds were evaluated for anti-RT activity by MTT dose and % cell / viability was reported at 9 days of culture; type: functional
In short: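 HIV-1 was preincubated with compound at 25 µM for 60 min at 37 °C, pelleted, and added to CEM-C113 cells (1×10^5 cells/mL) for 60 min at 37 °C. Medium was then replaced without compound. At days 7 and 9, viability was read by MTT assay on 100 µL of cell suspension.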

[13] = target: Human immunodeficiency virus type 1 reverse transcriptase (Human immunodeficiency virus 1) (UniProt Q72547); assay: Percent inhibition evaluated for anti-RT activity at 9 days of culture; type: functional; set-up: concentration or dose not given beside the values; details: concentration not given here; in short: as §4
[14] = target: Human immunodeficiency virus type 1 reverse transcriptase (Human immunodeficiency virus 1) (UniProt Q72547); assay: Percent inhibition measured as the production of HIV reverse transcriptase (RT) in culture supernatant of monocytic U937 on at 14 days at a concentration 1 uM; type: functional
In short: (§6)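 U937 cells in RPMI 1640 with 5% heat-inactivated FCS, penicillin, streptomycin and polybrene (2 μg/mL), 37 °C, 5% CO2. Infected with HIV-1 LAV-Bru; compounds diluted in PBS. 50 μL supernatant aliquots were assayed for RT: 1 h, 37 °C, pH 7.8, Mg2+, poly(rA)-oligo(dT), [3H]dTTP, TCA-pyrophosphate stop, filter counting. % inhibition = 100 − 100 × (treated cpm / virus-control cpm).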

[15] = target: Human immunodeficiency virus type 1 reverse transcriptase (Human immunodeficiency virus 1) (UniProt Q72547); assay: Percent inhibition measured as the production of HIV reverse transcriptase (RT) in culture supernatant of monocytic U937 on at 7 days at a concentration 5 uM; type: functional; in short: as §6
[16] = target: Human immunodeficiency virus type 1 reverse transcriptase (Human immunodeficiency virus 1) (UniProt Q72547); details: at 25 µM
[17] = target: Human immunodeficiency virus type 1 reverse transcriptase (Human immunodeficiency virus 1) (UniProt Q72547); details: at 25 µM; remark: listed apart in the source
[18] = target: Human immunodeficiency virus type 1 reverse transcriptase (Human immunodeficiency virus 1) (UniProt Q72547); assay: Compound ability to inhibit the production of HIV reverse transcriptase (RT) in culture supernatant of monocytic U937 on at 7 days at a concentration 0.2 uM; type: functional
In short: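 HIV-1 LAV-Bru-infected U937 cultures run in complete RPMI 1640 (5% FCS, polybrene 2 µg/mL) at 37 °C with compound in triplicate. Culture supernatant (50 µL) sampled from day 7 for RT microassay: poly(rA)-oligo(dT), (methyl-3H)dTTP, Mg2+, pH 7.8, 1 h at 37 °C, TCA precipitation onto filters. Read as cpm/50 µL; % inhibition = 100 − 100 × treated/virus-control cpm.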

[19] = target: Human immunodeficiency virus type 1 reverse transcriptase (Human immunodeficiency virus 1) (UniProt Q72547); assay: Compound ability to inhibit the production of HIV reverse transcriptase (RT) in culture supernatant of CEM-CL13 on at 15 days at a concentration 1 uM; type: functional; in short: as §5
[20] = target: Human immunodeficiency virus type 1 reverse transcriptase (Human immunodeficiency virus 1) (UniProt Q72547); assay: Compound ability to inhibit the production of HIV reverse transcriptase (RT) in culture supernatant of CEM-CL13 on at 22 days at a concentration 1 uM; type: functional; in short: as §5
[21] = target: Human immunodeficiency virus type 1 reverse transcriptase (Human immunodeficiency virus 1) (UniProt Q72547); assay: Compound ability to inhibit the production of HIV reverse transcriptase (RT) in culture supernatant of CEM-CL13 on at 26 days at a concentration 1 uM; type: functional; in short: as §5
[22] = target: Human immunodeficiency virus type 1 reverse transcriptase (Human immunodeficiency virus 1) (UniProt Q72547); assay: Compound ability to inhibit the production of HIV reverse transcriptase (RT) in culture supernatant of CEM-CL13 on at 7 days at a concentration 1 uM; type: functional; in short: as §5
[23] = target: Human immunodeficiency virus type 1 reverse transcriptase (Human immunodeficiency virus 1) (UniProt Q72547); assay: Percent inhibition measured as the production of HIV reverse transcriptase (RT) in culture supernatant of monocytic U937 on at 14 days at a concentration 0.2 uM; type: functional; in short: as §6

SMILES	EC50 [1]	CC50 [2]	Activity (c.p.m. 50ul-1) [3]	Activity (c.p.m. 50ul-1) [4]	Activity (c.p.m. 50ul-1) [5]	Activity (c.p.m. 50ul-1) [6]	Activity (c.p.m. 50ul-1) [7]	Activity (c.p.m. 50ul-1) [8]	Activity (c.p.m. 50ul-1) [9]	Activity (c.p.m. 50ul-1) [10]	Cell viability [11]	Cell viability [12]	inhibition [13]	inhibition [14]	inhibition [15]	inhibition [16]	inhibition [17]	Activity (c.p.m. 50ul-1) [18]	Activity (c.p.m. 50ul-1) [19]	Activity (c.p.m. 50ul-1) [20]	other results
Cc1cn([C@H]2C[C@H](N=[N+]=[N-])[C@@H](COP(=O)(O)OCCO[C@H]3O[C@H](CO)[C@@H](O)[C@H](O)[C@@H]3O)O2)c(=O)[nH]c1=O	0.14 µM	25 µM	23000	200000	1100	39700	30000	2600	852	5500	20%	28%	0%	0%	20%	20%	41%	–	–	–	–
CCCCCCCCCCCCCCCCOP(=O)(OC[C@H]1OC(O)[C@H](O)[C@@H](O)[C@@H]1O)OC[C@H]1OC(n2cc(C)c(=O)[nH]c2=O)C[C@@H]1N=[N+]=[N-] (stereo not given in full)	1.5 µM	11 µM	–	–	36400	144000	16000	1600	–	–	39%	62%	58%	79%	–	–	–	237000	750	33000	Activity (c.p.m. 50ul-1) [21]: 72000; Activity (c.p.m. 50ul-1) [22]: 2600; inhibition [23]: 14%
Cc1cn([C@H]2C[C@H](N=[N+]=[N-])[C@@H](COP(=O)(O)OC[C@H]3OC(O)[C@H](O)[C@@H](O)[C@@H]3O)O2)c(=O)[nH]c1=O (stereo not given in full)	0.7 µM	30 µM	31400	142000	798	408	32000	750	400	1500	17%	34%	10%	9%	43%	0%	0%	–	–	–	–
Cc1cn([C@H]2C[C@H](N=[N+]=[N-])[C@@H](COP(=O)(O)OC[C@H]3OC(O)[C@@H](O)[C@@H](O)[C@@H]3O)O2)c(=O)[nH]c1=O (stereo not given in full)	0.2 µM	27 µM	24000	133000	936	46100	25000	1700	1300	12000	18%	36%	0%	0%	46%	2%	0%	–	–	–	–
Cc1cn([C@H]2C[C@H](N=[N+]=[N-])[C@@H](CO)O2)c(=O)[nH]c1=O [ZIDOVUDINE]	0.18 µM	26 µM	33000	35000	984	2020	19000	1100	500	500	34%	79%	76%	0%	86%	25%	0%	23000	600	1700	Activity (c.p.m. 50ul-1) [21]: 12000; Activity (c.p.m. 50ul-1) [22]: 100; inhibition [23]: 0%
CCCCCCCCCCCCCCCCOP(=O)(OCCO[C@H]1O[C@H](CO)[C@@H](O)[C@H](O)[C@@H]1O)OCC1OC(n2cc(C)c(=O)[nH]c2=O)CC1N=[N+]=[N-] (stereo not given in full)	1.7 µM	20 µM	–	–	–	–	13000	2400	–	–	12%	25%	0%	0%	–	–	–	343000	5500	48000	Activity (c.p.m. 50ul-1) [21]: 64000; Activity (c.p.m. 50ul-1) [22]: 6000; inhibition [23]: 0%
CCCCCCCCCCCCCCCCOP(=O)(OC[C@H]1OC(O)[C@@H](O)[C@@H](O)[C@@H]1O)OC[C@H]1OC(n2cc(C)c(=O)[nH]c2=O)C[C@@H]1N=[N+]=[N-] (stereo not given in full)	0.5 µM	2.6 µM	–	–	28000	114000	17000	1700	–	–	25%	32%	68%	0%	–	–	–	251000	500	3900	Activity (c.p.m. 50ul-1) [21]: 20000; Activity (c.p.m. 50ul-1) [22]: 2000; inhibition [23]: 0%
